Screening results from PubChem BioAssay.
Rows were chosen to be rich in hits. Some 6.7% of all compounds tested hit in one or more screens of this group.
PREPL inhibitor = PREPL enzyme inhibitors, primary screen, biochemical, fluorescence polarization. Prolyl endopeptidase-like (Homo sapiens), Q4J6C6. recombinant PREPL, fluorescence polarization activity-based probe. inhibition, % at 5.96 µM. actives 0.68% (n = 320,000); in the data active = inhibition above about 43%;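 also: 0% = enzyme with DMSO and 100% = wells lacking enzyme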
Target sequence (Q4J6C6 whole entry, looked up): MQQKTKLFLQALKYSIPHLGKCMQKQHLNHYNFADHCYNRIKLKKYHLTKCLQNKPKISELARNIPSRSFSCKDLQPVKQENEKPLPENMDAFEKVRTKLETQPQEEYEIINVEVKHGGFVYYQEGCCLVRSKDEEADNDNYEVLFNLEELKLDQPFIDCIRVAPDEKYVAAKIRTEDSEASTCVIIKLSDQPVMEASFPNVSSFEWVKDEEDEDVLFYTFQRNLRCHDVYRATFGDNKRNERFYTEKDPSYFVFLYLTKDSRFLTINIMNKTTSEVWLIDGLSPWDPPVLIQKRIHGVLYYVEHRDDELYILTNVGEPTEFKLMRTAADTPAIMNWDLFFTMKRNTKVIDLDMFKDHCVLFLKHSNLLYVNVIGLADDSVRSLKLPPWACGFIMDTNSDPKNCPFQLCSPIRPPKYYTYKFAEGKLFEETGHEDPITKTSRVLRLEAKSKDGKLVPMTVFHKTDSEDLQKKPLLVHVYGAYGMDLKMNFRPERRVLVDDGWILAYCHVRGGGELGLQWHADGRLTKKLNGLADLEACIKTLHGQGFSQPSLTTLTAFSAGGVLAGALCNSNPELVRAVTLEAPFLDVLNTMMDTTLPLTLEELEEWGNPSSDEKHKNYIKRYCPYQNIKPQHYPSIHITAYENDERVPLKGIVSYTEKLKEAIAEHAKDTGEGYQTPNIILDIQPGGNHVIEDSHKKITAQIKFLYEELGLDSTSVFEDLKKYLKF
CSC inhib = cancer stem cell viability inhibitors, primary screen, luminescence | cancer stem cell-like cells viability | inhibition, % at 7.5 µM | actives 1.1% (n = 300,000) | AID 2717, 2010; in the data active = inhibition above about 75%; tested in HMLE shEcad cells
NR3A LBD binder = binders of NR3A ligand-binding domain, primary screen, biophysical, differential scanning fluorimetry, uHTS; Glutamate receptor ionotropic, NMDA 3A (GRIN3A) ligand-binding domain; NR3A LBD differential scanning fluorimetry, Tm shift; 0% = protein alone, 100% = glycine-bound protein; Tm shift relative to glycine control, % at 25 µM; actives 2.5% (n = 340,000); AID 1259313, 2017;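 active = melting temperature shift of at least 10% of the positive control shift, at one fixed dose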
Beta apoptosis = inhibitors of cytokine-induced beta cell apoptosis, primary screen, luminescence | AID 435005, 2010 | protection from apoptosis, % (concentration not given with the values) | actives 0.8% (n = 300,000) | INS-1E cytokine-induced death, ATP luminescence, 48 h; percent of positive-control rescue, neutral wells zero;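 active = Every replicate reaches about 75%, or at least half do and their mean reaches it too, limit read from the data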;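 also: 0% = cytokine-treated negative control wells and 100% = positive control rescue; higher means more ATP so stronger rescue from cytokine killing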
T cruzi repl = inhibitors of intracellular T. cruzi growth, primary screen, luminescence, NIH3T3 host cells | T. cruzi beta-gal in NIH3T3, 90 h | inhibition, % (concentration not given with the values) | actives 1.4% (n = 300,000) | AID 1885, 2009;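 active = mean inhibition across valid replicates above about 55%, limit read from the data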;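 also: signal also drops with host cell toxicity which is not excluded here; 0% = plate median of DMSO wells and 100% = zero luminescence signal; higher percent means less beta-gal luminescence so fewer parasites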
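Assay system: NIH/3T3 host cells with β-galactosidase reporter T. cruzi; input: 5,000 host fibroblasts per well; compound: single 50 nL compound addition per well in DMSO; timing: ≥90 h infection period, 3 h prior cell attachment; measured by: GalScreen β-gal luminescence, detergent lysis, 60 min; evaluation: percent inhibition of parasite-derived β-gal signal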
CHOP inh = inhibitors of CHOP promoter induction, primary screen, cell-based, unfolded protein response, luciferase reporter; actives 3.8% (n = 220,000); inhibition, % at 10 µM; CHO-K1 CHOP-promoter luciferase, tunicamycin-induced, 15-18 h; AID 2732, 2010;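 active = compounds that reduced the stress-induced luciferase reporter signal by more than about 70% of percent inhibition, limit read from the data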;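 also: 0% = tunicamycin plus vehicle and 100% = wells without tunicamycin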
Starred values were filed as active, the others as inactive.

Results for Cc1ccccc1CSCC(=O)Nc1ccccc1-c1ccccc1 ?
PREPL inhibitor: 0; CSC inhib: 39; NR3A LBD binder: -4; Beta apoptosis: -9; T cruzi repl: 17; CHOP inh: 43

Results for Cc1ccnc(NC(=O)CCC(=O)N(CC(=O)NCC2CCCO2)Cc2ccc(F)cc2)c1 (configuration not stated) ?
PREPL inhibitor: -4; CSC inhib: -13; NR3A LBD binder: 11*; Beta apoptosis: -10; CHOP inh: 15

How did O=C(NCc1cccnc1)c1ccc(-c2cccc(Cl)c2Cl)o1 do in these assays?
PREPL inhibitor: -9; CSC inhib: 0; NR3A LBD binder: -5; Beta apoptosis: 0; T cruzi repl: 58*; CHOP inh: 21

What do the screens show for `COc1ccc(NC(=S)NNC(=O)COc2ccc(Cl)cc2Cl)cc1`?
PREPL inhibitor: -38; CSC inhib: 0; NR3A LBD binder: -4; Beta apoptosis: 5; T cruzi repl: -9; CHOP inh: -1

Results for CCc1ccc2[nH]c(=O)c(CN(Cc3ccccc3)Cc3nnnn3Cc3ccco3)cc2c1 ?
PREPL inhibitor: -6; CSC inhib: -2; NR3A LBD binder: -5; Beta apoptosis: -5; T cruzi repl: 7; CHOP inh: 73*

Results for CCCCCC1CC(CC(=O)Nc2ccc([N+](=O)[O-])cc2)OC1=O (configuration not stated) ?
PREPL inhibitor: -18; CSC inhib: 6; NR3A LBD binder: 2; Beta apoptosis: 3; T cruzi repl: 7; CHOP inh: 91*

What do the screens show for `CCn1c(=O)cc(C(=O)OC)sc1=Nc1ccc(F)c(F)c1`?
PREPL inhibitor: -4; CSC inhib: 11; NR3A LBD binder: 7; Beta apoptosis: -3; T cruzi repl: 2; CHOP inh: 96*

How did NS(=O)(=O)c1ccc(NC(=O)c2ccc(CNS(=O)(=O)c3cc(C(F)(F)F)ccc3Cl)cc2)cc1 do in these assays?
PREPL inhibitor: -5; CSC inhib: 0; NR3A LBD binder: 30*; Beta apoptosis: -11; T cruzi repl: -5; CHOP inh: 7

How did Cn1cc([N+](=O)[O-])c(C(=O)Nc2ccc3nc(-c4ccccc4)[nH]c3c2)n1 do in these assays?
PREPL inhibitor: -2; NR3A LBD binder: -12; Beta apoptosis: -4; T cruzi repl: -35; CHOP inh: 1

How did COc1ccccc1/C=C/C(=O)Nc1cccnc1Cl do in these assays?
PREPL inhibitor: 8; CSC inhib: -14; NR3A LBD binder: 1; Beta apoptosis: -1; T cruzi repl: -15

How did CC1(C)Nc2ccccc2N(CCC(=O)N2CCOCC2)C1=O do in these assays?
PREPL inhibitor: 9; CSC inhib: -9; NR3A LBD binder: 13*; Beta apoptosis: 0; T cruzi repl: -6; CHOP inh: 47

How did O=C(Nc1ccc(Oc2ncnc3cc(Cl)ccc23)nc1)c1ccc(F)cc1 do in these assays?
PREPL inhibitor: -2; CSC inhib: -5; NR3A LBD binder: 6; Beta apoptosis: -5; CHOP inh: -2

How did CCCC(NC(=S)NCC1CCCO1)C12CC3CC(CC(C3)C1)C2 (configuration not stated) do in these assays?
PREPL inhibitor: 9; CSC inhib: -14; NR3A LBD binder: 0; Beta apoptosis: 26; T cruzi repl: 53; CHOP inh: 83*

What do the screens show for `Fc1cccc(C2CCCCN2Cc2nc(C3CC3)no2)c1` (configuration not stated)?
PREPL inhibitor: 3; CSC inhib: 10; NR3A LBD binder: -1; Beta apoptosis: -1; T cruzi repl: 3; CHOP inh: 47

Results for CC1=C(C(=O)OCc2cc(C)on2)N2C(=O)[C@@H](NC(=O)OCc3cc(C)on3)[C@H]2SC1 ?
PREPL inhibitor: -1; CSC inhib: -15; NR3A LBD binder: 2; Beta apoptosis: 1

What do the screens show for `Cc1ccc([N+](=O)[O-])cc1NC(=O)CN(C1CCCCC1)S(=O)(=O)c1ccc(Cl)cc1`?
NR3A LBD binder: -3; T cruzi repl: 59*; CHOP inh: 20

Results for Cc1ccccc1/C=C1\CCCc2ccccc2C1=O ?
PREPL inhibitor: -4; CSC inhib: 4; NR3A LBD binder: 2; Beta apoptosis: 1; T cruzi repl: 16; CHOP inh: 49

Results for N#Cc1ccc(N/N=C/c2cn(-c3ccccc3)nc2-c2ccccc2)c([N+](=O)[O-])c1 ?
PREPL inhibitor: -4; CSC inhib: 56; NR3A LBD binder: -2; Beta apoptosis: 87*; T cruzi repl: 1; CHOP inh: 83*

What do the screens show for `C[C@H](CO)N1C[C@H](C)[C@@H](CN(C)S(=O)(=O)c2cccs2)Oc2ccc(NC(=O)Nc3ccc(C(F)(F)F)cc3)cc2C1=O`?
PREPL inhibitor: -1; CSC inhib: 61; NR3A LBD binder: 23*; Beta apoptosis: 6

Results for CC(=C/c1ccco1)/C=N/NC(=O)CSc1nnc(SCc2ccc(C)cc2)s1 ?
PREPL inhibitor: -4; CSC inhib: 46; NR3A LBD binder: 1; Beta apoptosis: -3; T cruzi repl: -17; CHOP inh: 80*

What do the screens show for `CCOC(=O)C1=C(C)NC(C)=C(C(=O)OCC)C1C(=O)OCC(=O)NCc1ccccc1OC`?
PREPL inhibitor: 9; CSC inhib: -2; NR3A LBD binder: 1; Beta apoptosis: -1

What do the screens show for `CN(C)CCN=Cc1c(O)n(-c2ccc(S(=O)(=O)N3CCOCC3)cc2)c(=O)c2ccccc12`?
NR3A LBD binder: 14*

How did CN(C)c1nc(NC(C)(C)C)nc(NC(C)(C)C)n1 do in these assays?
PREPL inhibitor: -1; CSC inhib: 4; NR3A LBD binder: 0; Beta apoptosis: 36; T cruzi repl: 59*; CHOP inh: -9

How did O=C(CC1S/C(=N/N=C/C=C/c2ccccc2)NC1=O)Nc1ccc(Cl)c(Cl)c1 (configuration not stated) do in these assays?
PREPL inhibitor: -4; CSC inhib: 8; NR3A LBD binder: 37*; Beta apoptosis: 0; T cruzi repl: 7; CHOP inh: -4

Results for COc1ccccc1C(=O)Nc1nc(-c2ccc(S(=O)(=O)N3CCOCC3)cc2)cs1 ?
PREPL inhibitor: -21; CSC inhib: 41; NR3A LBD binder: -2; Beta apoptosis: 85*; T cruzi repl: 47; CHOP inh: 92*
